Reference: ChEMBL document CHEMBL4390663, “Cationic biaryl 1,2,3-triazolyl peptidomimetic amphiphiles: synthesis, antibacterial evaluation and preliminary mechanism of action studies” (Eur J Med Chem, 2019)
Converted amounts (≈) assume the structure as drawn.

Legend:
Acinetobacter baumannii = assay: Antimicrobial activity against Acinetobacter baumannii ATCC 19606 incubated for 18 hrs by CLSI method; type: functional; conditions: ATCC 19606 = CIP 70.34 = JCM 6841, 18 h
Outline: (§1)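 Screen run by CO-ADD: mid-log cultures in cation-adjusted MHB, 5 × 10^5 CFU/mL, compounds at up to 32 μg/mL in 1:2 serial dilutions (8 steps), final DMSO ≤0.5%, duplicate. 37 °C for 18 h without shaking; OD600 read against media-only and untreated-bacteria references. MIC = lowest concentration giving ≥80% inhibition; colistin standard.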

Pseudomonas aeruginosa = assay: Antimicrobial activity against Pseudomonas aeruginosa ATCC 27853 incubated for 18 hrs by CLSI method; type: functional; conditions: ATCC 27853, 18 h; outline: as §1
Clostridioides difficile [1] = assay: Antibacterial activity against Clostridium difficile ATCC 700057 incubated for 48 hrs by CLSI method; type: functional; conditions: ATCC 700057, 48 h
Outline: (§2)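 Broth microdilution per CLSI anaerobe method in pre-reduced (2-4 h) Brucella broth with haemin and vitamin K, 35 °C anaerobically for 48 h. Compounds from 5 mg/mL DMSO stocks, twofold dilutions in water mixed with double-strength broth; final 0.25–128 μg/mL. […] Triplicate; modal MIC read visually as lowest concentration inhibiting growth.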

[2] = Cytotoxicity against human HEK293 cells assessed as reduction in cell growth incubated for 20 hrs by resazurin dye-based fluorometric assay
Outline: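 HEK293 cells, 5000 per well in DMEM + 10% FBS, exposed to compounds (top 32 μg/mL, 1:2 serial dilution ×8, ≤0.5% DMSO, duplicate) for 20 h at 37 °C, 5% CO2. Resazurin added (2.3 μg/mL final), 3 h further; fluorescence ex 560/em 590 nm. CC50 from sigmoidal dose-response fit against log concentration; tamoxifen standard.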

Enterococcus faecalis = assay: Antibacterial activity against Enterococcus faecalis ATCC 29212 incubated for 24 hrs by CLSI method; type: functional; conditions: ATCC 29212, 24 h
Staphylococcus aureus [3] = assay: Antibacterial activity against methicillin-resistant Staphylococcus aureus NCTC 10442 incubated for 24 hrs by CLSI method; type: functional; conditions: NCTC 10442, 24 h
Outline: (§3)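 Broth microdilution per CLSI aerobic guidance in Mueller Hinton broth, ambient air, 35 °C for 24 h. DMSO stocks were diluted in water, then serially diluted with double-strength broth inoculum added, for final 0.25–128 μg/mL. […] MIC was read visually as the lowest concentration inhibiting growth; the modal value of triplicates was recorded.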

Staphylococcus aureus [4] = assay: Antimicrobial activity against Staphylococcus aureus ATCC 29213 incubated for 24 hrs by CLSI method; type: functional; conditions: ATCC 29213, 24 h; outline: as §3
Clostridioides difficile [5] = assay: Antibacterial activity against Clostridium difficile NSW132 RT027 incubated for 48 hrs by CLSI method; type: functional; conditions: NSW132 RT027, 48 h; outline: as §2
Streptococcus pneumoniae = assay: Antibacterial activity against Streptococcus pneumoniae ATCC 49619 incubated for 24 hrs by CLSI method; type: functional; conditions: ATCC 49619, 24 h
Outline: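 CLSI broth microdilution in MHB with 2.5% lysed horse blood, 5% CO2, 35 °C, 24 h. Compounds from 5 mg/mL DMSO stocks diluted in water plus double-strength broth; final 0.25–128 μg/mL. […] Triplicate; modal MIC read visually as lowest growth-inhibiting concentration.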

Escherichia coli = assay: Antibacterial activity against Escherichia coli ATCC 25922 incubated for 18 hrs by CLSI method; type: functional; conditions: ATCC 25922, 18 h; outline: as §1
Staphylococcus aureus [6] = assay: Antimicrobial activity against Staphylococcus aureus ATCC 43300 incubated for 18 hrs by CLSI method; type: functional; conditions: ATCC 43300, 18 h
Klebsiella pneumoniae = assay: Antibacterial activity against Klebsiella pneumoniae 700603 incubated for 18 hrs by CLSI method; type: functional; conditions: Klebsiella pneumoniae, 700603, 18 h; outline: as §1

For `CC(C)CCOc1ccc2ccccc2c1-c1c(OCc2cn(C[C@@H](CCCNC(=N)N)NC(=O)CCc3ccccc3)nn2)ccc2ccccc12.Cl`, the MIC (Acinetobacter baumannii) was > 32 µg/mL, the MIC (Pseudomonas aeruginosa) was > 32 µg/mL and the MIC (Clostridioides difficile [1]) was 16 µg/mL. The CC50 at 20 h [2] was 15.9 µg/mL, the MIC (Enterococcus faecalis) was 8 µg/mL and the MIC (Staphylococcus aureus [3]) was 4 µg/mL. The MIC (Staphylococcus aureus [4]) was 4 µg/mL, the MIC (Clostridioides difficile [5]) was 16 µg/mL and the MIC (Streptococcus pneumoniae) was 8 µg/mL. The MIC (Escherichia coli) was > 32 µg/mL, the MIC (Staphylococcus aureus [6]) was 4 µg/mL and the MIC (Klebsiella pneumoniae) was > 32 µg/mL.

`CC(C)CCOc1ccc2ccccc2c1-c1c(OCc2cn(C[C@@H](CCCCN)NC(=O)c3ccc4ccccc4c3)nn2)ccc2ccccc12.Cl` gave an MIC (Clostridioides difficile [1]) of 64 µg/mL, an MIC (Enterococcus faecalis) of 8 µg/mL and an MIC (Staphylococcus aureus [3]) of 16 µg/mL. The MIC (Staphylococcus aureus [4]) was 16 µg/mL, the MIC (Clostridioides difficile [5]) was 64 µg/mL and the MIC (Streptococcus pneumoniae) was 32 µg/mL.

Work on `CC/C(=C(\c1ccccc1)c1ccc(OCCN(C)C)cc1)c1ccccc1` [TAMOXIFEN] yielded a CC50 at 20 h [2] of 13.1 µg/mL (≈ 35.3 µM).

In the case of `CC(C)CCOc1ccc2ccccc2c1-c1c(OCc2cn(C[C@@H](CCCNC(=N)N)NC(=O)OCc3ccccc3)nn2)ccc2ccccc12.Cl`, the MIC (Acinetobacter baumannii) is reported as > 32 µg/mL, the MIC (Pseudomonas aeruginosa) is reported as > 32 µg/mL and the MIC (Clostridioides difficile [1]) is reported as 32 µg/mL. It also gave a CC50 at 20 h [2] of 13.8 µg/mL, an MIC (Enterococcus faecalis) of 8 µg/mL and an MIC (Staphylococcus aureus [3]) of 4 µg/mL. For the same compound, the MIC (Staphylococcus aureus [4]) was 4 µg/mL, the MIC (Clostridioides difficile [5]) was 32 µg/mL and the MIC (Streptococcus pneumoniae) was 8 µg/mL. The MIC (Escherichia coli) was > 32 µg/mL, the MIC (Staphylococcus aureus [6]) was 4 µg/mL and the MIC (Klebsiella pneumoniae) was > 32 µg/mL.

Work on `CC(C)CCOc1ccc2ccccc2c1-c1c(OCc2cn(C[C@@H](CCCCN)NC(=O)[C@@H](CCCNC(=N)N)NC(=O)OCC3c4ccccc4-c4ccccc43)nn2)ccc2ccccc12.Cl.Cl` yielded an MIC (Clostridioides difficile [1]) of 32 µg/mL, an MIC (Enterococcus faecalis) of 8 µg/mL and an MIC (Staphylococcus aureus [3]) of 8 µg/mL. For the same compound, the MIC (Staphylococcus aureus [4]) was 8 µg/mL, the MIC (Clostridioides difficile [5]) was 64 µg/mL and the MIC (Streptococcus pneumoniae) was 8 µg/mL.

For `CC(C)CCOc1ccc2ccccc2c1-c1c(OCc2cn(C[C@@H](CCCCN)NC(=O)OCc3ccccc3)nn2)ccc2ccccc12.Cl`, the MIC (Clostridioides difficile [1]) was 32 µg/mL, the MIC (Enterococcus faecalis) was 8 µg/mL and the MIC (Staphylococcus aureus [3]) was 8 µg/mL. The MIC (Staphylococcus aureus [4]) was 4 µg/mL, the MIC (Clostridioides difficile [5]) was 32 µg/mL and the MIC (Streptococcus pneumoniae) was 16 µg/mL.

In the case of `CC(C)CCOc1ccccc1-c1ccccc1OCc1cn(C[C@@H](CCCNC(=N)N)NC(=O)CCc2ccccc2)nn1.Cl`, the MIC (Acinetobacter baumannii) is reported as > 32 µg/mL, the MIC (Pseudomonas aeruginosa) is reported as > 32 µg/mL and the MIC (Clostridioides difficile [1]) is reported as 128 µg/mL. For the same compound, the CC50 at 20 h [2] was > 32 µg/mL, the MIC (Enterococcus faecalis) was 16 µg/mL and the MIC (Staphylococcus aureus [3]) was 16 µg/mL. It also gave an MIC (Staphylococcus aureus [4]) of 16 µg/mL, an MIC (Clostridioides difficile [5]) of 16 µg/mL and an MIC (Streptococcus pneumoniae) of 32 µg/mL. The MIC (Escherichia coli) was > 32 µg/mL, the MIC (Staphylococcus aureus [6]) was 16 µg/mL and the MIC (Klebsiella pneumoniae) was > 32 µg/mL.

`CC(C)CCOc1ccc2ccccc2c1-c1c(OCc2cn(C[C@@H](CCCCN)NC(=O)[C@@H](CCCNC(=N)N)n3cc(CCc4ccccc4)nn3)nn2)ccc2ccccc12.Cl.Cl` gave an MIC (Acinetobacter baumannii) of 32 µg/mL, an MIC (Pseudomonas aeruginosa) of 32 µg/mL and an MIC (Clostridioides difficile [1]) of 16 µg/mL. For the same compound, the CC50 at 20 h [2] was > 32 µg/mL, the MIC (Enterococcus faecalis) was 4 µg/mL and the MIC (Staphylococcus aureus [3]) was 4 µg/mL. It also gave an MIC (Staphylococcus aureus [4]) of 4 µg/mL, an MIC (Clostridioides difficile [5]) of 16 µg/mL and an MIC (Streptococcus pneumoniae) of 4 µg/mL. The MIC (Escherichia coli) was > 32 µg/mL, the MIC (Staphylococcus aureus [6]) was 4 µg/mL and the MIC (Klebsiella pneumoniae) was > 32 µg/mL.

With `CC(C)CCOc1ccc2ccccc2c1-c1c(OCc2cn(C[C@@H](CCCCN)NC(=O)[C@@H](CCCNC(=N)N)NC(=O)CCCc3ccccc3)nn2)ccc2ccccc12.Cl.Cl` the MIC (Clostridioides difficile [1]) was 8 µg/mL, the MIC (Enterococcus faecalis) was 2 µg/mL and the MIC (Staphylococcus aureus [3]) was 4 µg/mL. The MIC (Staphylococcus aureus [4]) was 2 µg/mL, the MIC (Clostridioides difficile [5]) was 16 µg/mL and the MIC (Streptococcus pneumoniae) was 4 µg/mL.

For `CC(C)CCOc1ccccc1-c1ccccc1OCc1cn(C[C@@H](CCCCN)NC(=O)OCc2ccccc2)nn1.Cl`, the MIC (Acinetobacter baumannii) was 32 µg/mL, the MIC (Pseudomonas aeruginosa) was 32 µg/mL and the MIC (Clostridioides difficile [1]) was 8 µg/mL. For the same compound, the CC50 at 20 h [2] was 4.7 µg/mL, the MIC (Enterococcus faecalis) was 16 µg/mL and the MIC (Staphylococcus aureus [3]) was 16 µg/mL. It also gave an MIC (Staphylococcus aureus [4]) of 16 µg/mL, an MIC (Clostridioides difficile [5]) of 32 µg/mL and an MIC (Streptococcus pneumoniae) of 32 µg/mL. The MIC (Escherichia coli) was 32 µg/mL, the MIC (Staphylococcus aureus [6]) was 16 µg/mL and the MIC (Klebsiella pneumoniae) was > 32 µg/mL.

Work on `CC(C)CCOc1ccc2ccccc2c1-c1c(OCc2cn(C[C@@H](CCCCN)NC(=O)CCCc3ccccc3)nn2)ccc2ccccc12.Cl` yielded an MIC (Clostridioides difficile [1]) of 32 µg/mL, an MIC (Enterococcus faecalis) of 8 µg/mL and an MIC (Staphylococcus aureus [3]) of 16 µg/mL. For the same compound, the MIC (Staphylococcus aureus [4]) was 8 µg/mL, the MIC (Clostridioides difficile [5]) was 64 µg/mL and the MIC (Streptococcus pneumoniae) was 32 µg/mL.

With `CC(C)CCOc1ccc2ccccc2c1-c1c(OCc2cn(C[C@@H](CCCCN)NC(=O)[C@@H](CCCNC(=N)N)NC(=O)Cc3ccccc3)nn2)ccc2ccccc12.Cl.Cl` the MIC (Acinetobacter baumannii) was 32 µg/mL, the MIC (Pseudomonas aeruginosa) was 16 µg/mL and the MIC (Clostridioides difficile [1]) was 8 µg/mL. It also gave a CC50 at 20 h [2] of 12.1 µg/mL, an MIC (Enterococcus faecalis) of 4 µg/mL and an MIC (Staphylococcus aureus [3]) of 4 µg/mL. For the same compound, the MIC (Staphylococcus aureus [4]) was 2 µg/mL, the MIC (Clostridioides difficile [5]) was 16 µg/mL and the MIC (Streptococcus pneumoniae) was 4 µg/mL. For the same compound, the MIC (Escherichia coli) was 8 µg/mL, the MIC (Staphylococcus aureus [6]) was 2 µg/mL and the MIC (Klebsiella pneumoniae) was 32 µg/mL.
